From article PMC6865048 (Clinical cancer research : an official journal of the …, 2018)
“And” between values parts separate entries of the source, which are not always exact repeats. Identical values can stand only once. “Also recorded” adds a separate entry of the source. Like-named read-outs stand apart in the source and are kept apart here.

What was measured:
γH2AX = assay: IHC of double-strand DNA damage in resected tumor vs matched archival tissue; assay type: in vivo, human; settings: 8 hours
How it was run: (§1)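 A 0.5 cm³ re-resection tumor sample, snap-frozen at -80° C, was compared with FFPE tissue from the same patient's initial resection by IHC. Antibody conditions: γH2AX 1:100, 1 h at room temperature; PH3 1:100, overnight at 4°C; CC3 1:50, overnight at 4°C. Staining was quantified by semiquantitative image analysis. Mean fold change was tested against 1.000 by two-sided one-sample t test, or Wilcoxon signed-rank test if non-normal.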

phosphohistone-3 (PH3) = assay type: in vivo, human; settings: for PH3 expression vs matched archival tissue: 8 hours
How it was run: as §1

Wee1 = settings: cell-based assays; ref https://ncats.nih.gov/files/AZD1775.pdf; cited from earlier work
cleaved caspase-3 (CC3) = assay: IHC of programmed cell death in resected tumor vs matched archival tissue; assay type: in vivo, human; settings: for CC3 apoptotic marker vs matched archival tissue: 8 hours
How it was run: as §1

[1] = assay type: in vivo, human; settings: single oral dose of 400 mg, at 2 to 24 h
How it was run: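 Adult recurrent glioblastoma patients took a single oral dose before resection. Contrast-enhancing tumor was taken intraoperatively, rinsed in ice-cold PBS, blot-dried, snap-frozen and held at -80° C. EDTA blood was spun at 4°C, 1,500 × g, 10 min. Total drug in plasma and tumor was measured by validated LC/MS-MS, and fraction unbound by equilibrium dialysis. Unbound concentration = total × fraction unbound. Kp and Kp,uu = tumor/plasma total and unbound ratios.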

[2] = assay type: in vivo, human
[3] = Safety assessment in the phase 0 trial; assay type: in vivo, human; settings: single oral dose 100, 200 or 400 mg, 20 glioblastoma patients
How it was run: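 Twenty adult glioblastoma patients took a single oral dose before tumor resection. Screening collected demographics and medical history. Baseline safety assessments were physical examination, vital signs, ECOG performance status, concomitant medication record, hematology, biochemistry and urinalysis.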

[4] = 8-hour posttreatment interval (discussion)
[5] = covariate model, estimate (%RSE)

C=CCn1c(=O)c2cnc(Nc3ccc(N4CCN(C)CC4)cc3)nc2n1-c1cccc(C(C)(C)O)n1 [AZD1775]
double-stranded DNA damage measured by γH2AX vs matched archival tissue (γH2AX; 100- and 400-mg dose cohorts): less dramatic
double-stranded DNA damage measured by γH2AX vs matched archival tissue (γH2AX; 200-mg dose cohort): increased
cell-cycling (phosphohistone-3 (PH3); [4]): increased over threefold
PH3 expression change (phosphohistone-3 (PH3); 8-hour time interval, all dose cohorts together (n = 12), P = 0.0210): increased significantly
PH3 expression vs matched archival tissue (phosphohistone-3 (PH3); 200-mg dose cohort): Increased expression
PH3 expression vs matched archival tissue (phosphohistone-3 (PH3); 400-mg dose cohort): substantially increased
in vitro IC50 for inhibition of Wee1 activity and induction of DNA damage as well as G2 checkpoint escape (Wee1): 0.04 µg/mL
programmed cell death (cleaved caspase-3 (CC3); [4]): increased threefold
mean increase in CC3 expression (cleaved caspase-3 (CC3); 8-hour time interval, all dose cohorts together (n = 12), P = 0.0727): +112.2%
CC3 apoptotic marker vs matched archival tissue (cleaved caspase-3 (CC3); 200-mg dose cohort): increased most
CC3 apoptotic marker vs matched archival tissue (cleaved caspase-3 (CC3); 400-mg group): modest increase
mean unbound AZD1775 tumor concentration [1]: 85 ng/g
CL/F, apparent oral clearance ([2]; base model, estimate (%RSE)): 160 (15) L/hour
IIV of Ka ([2]; base model, estimate (%RSE)): 100 (310) CV%
Ka ([2]; base model, estimate (%RSE)): 2.00 (114) h^−1
B, covariate effect of glomerular filtration rate on CL/F ([2]; covariate model, CL/F = A + B × (GFR - 98), estimate (%RSE)): 1.7 (44)
IIV of Ka [2, 5]: 100 (300) CV%
Ka [2, 5]: 2.10 (111) h^−1
V/F, apparent volume of distribution [2, 5]: 1,500 (17) L
CL/F, apparent oral clearance ([2]; covariate model, typical patient with GFR of 98 mL/minute, estimate (%RSE)): 160 L/hour and 160^a (14) L/hour
interindividual variability of CL/F explained by glomerular filtration rate ([2]; covariate on CL/F): 17%
Vd/F ([2]; human, plasma, oral): 1500 L
first-order absorption rate constant (Ka) ([2]; one-compartment model, single oral dose 100, 200, 400 mg, glioblastoma patients): 2.1 h⁻¹
tolerability / adverse effects [3]: No drug-related adverse events; also recorded: well-tolerated; no significant adverse effects were observed
